Test results taken from PubChem BioAssay.
Calls of active or inactive are those of the source. Rule as the data show it, unless noted: active = inhibition above about 30%; inactive = the rest.

Tests used:
[1] = reducers of endogenous Her2 protein level, primary screen, SKBR3 breast tumor cells, AlphaScreen, ATP viability (AID 461;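 active = Her2 level under about 52% in both replicate screens, with viability over 70% of control, limit read from the data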;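 as to Her2 level: lower value means less Her2 protein in the cells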;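 as to viability: percent of carrier control wells set as 100% viability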); conditions: 18-24 h, measured here: SKBR3 viability, ATP luminescence, at 10 µM
[2] = biological target: Receptor tyrosine-protein kinase erbB-2 (Homo sapiens) (UniProt P04626); assay: as above; conditions: 18-24 h, at 10 µM, stronger effect = lower value
Sequence of Receptor tyrosine-protein kinase erbB-2 (Homo sapiens) (P04626 whole entry, looked up): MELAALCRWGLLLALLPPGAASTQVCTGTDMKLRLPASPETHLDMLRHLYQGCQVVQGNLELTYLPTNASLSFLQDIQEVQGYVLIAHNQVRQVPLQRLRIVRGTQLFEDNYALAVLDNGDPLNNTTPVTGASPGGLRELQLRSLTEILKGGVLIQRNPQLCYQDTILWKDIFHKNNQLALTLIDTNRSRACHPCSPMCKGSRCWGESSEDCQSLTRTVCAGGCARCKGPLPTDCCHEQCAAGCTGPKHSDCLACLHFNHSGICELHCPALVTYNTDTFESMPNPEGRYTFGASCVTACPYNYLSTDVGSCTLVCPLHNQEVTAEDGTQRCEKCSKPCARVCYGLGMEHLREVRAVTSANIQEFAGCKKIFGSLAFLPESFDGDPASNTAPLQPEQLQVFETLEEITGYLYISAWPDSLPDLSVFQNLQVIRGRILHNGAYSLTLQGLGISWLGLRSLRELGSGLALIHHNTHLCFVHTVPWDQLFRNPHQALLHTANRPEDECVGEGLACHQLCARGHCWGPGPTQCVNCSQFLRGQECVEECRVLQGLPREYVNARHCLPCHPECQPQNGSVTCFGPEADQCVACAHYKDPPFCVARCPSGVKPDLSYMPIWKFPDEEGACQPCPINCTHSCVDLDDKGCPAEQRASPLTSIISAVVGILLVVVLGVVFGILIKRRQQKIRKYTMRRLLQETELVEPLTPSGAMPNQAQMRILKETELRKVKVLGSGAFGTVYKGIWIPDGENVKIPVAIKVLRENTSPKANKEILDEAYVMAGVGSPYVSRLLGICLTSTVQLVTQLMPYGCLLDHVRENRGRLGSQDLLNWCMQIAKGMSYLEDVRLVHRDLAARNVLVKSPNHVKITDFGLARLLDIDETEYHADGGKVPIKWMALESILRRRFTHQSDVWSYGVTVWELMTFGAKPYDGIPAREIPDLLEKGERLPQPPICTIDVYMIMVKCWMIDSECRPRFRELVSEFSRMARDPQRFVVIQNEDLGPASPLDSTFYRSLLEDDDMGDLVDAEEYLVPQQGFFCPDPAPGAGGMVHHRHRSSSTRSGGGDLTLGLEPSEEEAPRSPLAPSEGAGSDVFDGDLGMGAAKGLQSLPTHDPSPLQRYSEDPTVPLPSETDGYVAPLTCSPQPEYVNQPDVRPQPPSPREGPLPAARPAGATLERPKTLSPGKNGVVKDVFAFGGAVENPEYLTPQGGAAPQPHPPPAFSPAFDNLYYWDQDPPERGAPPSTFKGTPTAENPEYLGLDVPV

[3] = SK-BR-3 cell growth inhibitors, pilot screen, 24 h, human (AID 572;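 active = viability at or below 10% of carrier control in both of two separate runs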;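 also: compound exposure lasted between 18 and 24 h rather than exactly 24 h; 100% = carrier-treated control wells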); conditions: SK-BR-3 viability, CellTiter-Glo luminescence, at 10 µM, stronger effect = lower value
[4] = HUVEC growth inhibition – cell-based, human, primary screen (AID 575;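 active = viability at or below 30% in both replicate assays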;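 also: 100% = median of untreated cell wells with 0.1% DMSO on each plate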); conditions: HUVEC proliferation, CellTiter-Glo luminescence, 72 h; at 10 µM; stronger effect = lower value
How it was run: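 Assay system: Primary human umbilical vein endothelial cells | Quantity: 1250 cells per well | Medium: Supplemented EBM, 2% fetal bovine serum | Detection: CellTiter-Glo luminescence measuring cellular ATP | Read-out: % viability vs DMSO wells | Plate: Collagen-coated 384-well format | Times: 72 h exposure, 37 °C, 5% CO2, 30 min RT equilibration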

[5] = growth inhibitors of H69AR lung tumor, primary screen, human, duplicate replicates (AID 580;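 active = viability at or under a set limit in both replicates, limit being median viability minus 3 SD, cut at about 48% in these data, passing the limit was not always enough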;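 also: 100% = mean luminescence of untreated wells and 0% = no signal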); conditions: H69AR lung tumor cells viability, ATP luminescence, 72 h; at 10 µM; stronger effect = lower value
[6] = reversal of MRP1-mediated doxorubicin resistance, pilot screen, H69AR cells, doxorubicin co-treatment (AID 601;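 active = viability loss from added drug above about 55%, and viability with drug at most 40%, in both replicates, limit read from the data, passing the limit was not always enough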); conditions: CellTiter-Glo, 72 h, at 10 µM; for differential viability (reversal): stronger effect = higher value
[7] = 384-well plate pilot, post-Golgi transport modulator project, inhibition of yeast transport mutant growth (AID 636; in the data active = inhibition above about 31%); conditions: absorbance 615 nm, about 18 h, stronger effect = higher value
[8] = growth suppression of yeast trafficking mutant, preliminary HTS, modulators of trafficking downstream of Golgi apparatus project, 1536-format plate, OD 615 nm (AID 637); conditions: yeast transport mutant growth, absorbance 615 nm, 18 h; stronger effect = higher value
[9] = H69AR cells + 2 uM doxorubicin, measured here: viability with 2 uM doxorubicin, stronger effect = lower value
[10] = H69AR cells, compound alone cytotoxicity

| Structure (SMILES) | viability [1] | Her2 level [2] | viability [3] | viability [4] | viability [5] | differential viability (reversal) ([6]; H69AR cells + 2 uM doxorubicin) | viability [6, 9] | viability [6, 10] | inhibition [7] | inhibition [8] |
| --- | --- | --- | --- | --- | --- | --- | --- | --- | --- | --- |
| O=C1NC(Cc2c[nH]c3ccccc23)C(=O)N1CCOc1ccccc1 (stereo not given) | 79.5% | 89% (inactive) | 79.5% (inactive) | 73.2% (inactive) | 94.4% (inactive) | 0.2% (inactive) | 94.2% | 94.4% | -2.76% (inactive) | -1.83% (inactive) |
| CCOC(=O)c1ccccc1NC(=O)N1CCn2c(C)ccc2C1CC (stereo not given) | 107% | 88% (inactive) | 107% (inactive) | 103% (inactive) | 84.8% (inactive) | 1.62% (inactive) | 83.2% | 84.8% | -4.46% (inactive) | -4.92% (inactive) |
| N#CC1=C(N)Oc2n[nH]c(-c3cccs3)c2C1c1cccs1 (stereo not given) | 96.5% | 79.5% (inactive) | 96.5% (inactive) | 81.4% (inactive) | 83.8% (inactive) | -2.47% (inactive) | 86.3% | 83.8% | -3.73% (inactive) | -1.31% (inactive) |
| Cc1cc(C)cc(NC(=O)CCNS(=O)(=O)c2ccc3c(c2)oc(=O)n3C)c1 | 118% | 112% (inactive) | 118% (inactive) | 95.8% (inactive) | 94.9% (inactive) | -2.07% (inactive) | 97% | 94.9% | -6.16% (inactive) | 1.75% (inactive) |
| C=CCn1c(CC#N)nnc1N1CCOCC1 | 90.5% | 88% (inactive) | 90.5% (inactive) | 100% (inactive) | 109% (inactive) | 19.4% (inactive) | 89.5% | 109% | -0.68% (inactive) | -2.22% (inactive) |
| COc1ccc(-n2ncc3c(NCc4ccccn4)ncnc32)cc1 | 98.5% | 97.5% (inactive) | 98.5% (inactive) | 102% (inactive) | 90.5% (inactive) | 3.51% (inactive) | 87% | 90.5% | -1.97% (inactive) | 4.19% (inactive) |
| CC(C)Cn1c(N)c(C(=O)COC(=O)c2cc(-c3ccco3)nc3ccccc23)c(=O)n(C)c1=O | 78.5% | 80% (inactive) | 78.5% (inactive) | 66.8% (inactive) | 89.3% (inactive) | -1.72% (inactive) | 91.1% | 89.3% | -4.32% (inactive) | -6.67% (inactive) |
| Cc1nc2c(C(=O)O)cnn2c(C)c1Cc1ccccc1F | 97.5% | 141% (inactive) | 97.5% (inactive) | 70.6% (inactive) | 87.4% (inactive) | 2.52% (inactive) | 84.8% | 87.4% | 1.84% (inactive) | -8.33% (inactive) |
| O=C(NCc1cccs1)c1cc2c(s1)CCCC2 | 92.5% | 102% (inactive) | 92.5% (inactive) | 85.8% (inactive) | 97.6% (inactive) | 5.47% (inactive) | 92.2% | 97.6% | 0.65% (inactive) | 2.13% (inactive) |
| COc1ccc2nc(NC(=O)C(NS(=O)(=O)c3cccs3)C(C)C)sc2c1 (stereo not given) | 90.5% | 77% (inactive) | 90.5% (inactive) | 70.7% (inactive) | 92.7% (inactive) | 5.86% (inactive) | 86.9% | 92.7% | -2.5% (inactive) | -5.64% (inactive) |
| CC(C)(C)n1ncc2c(=O)n(CC(=O)NCCc3ccccc3)cnc21 | 88% | 108% (inactive) | 88% (inactive) | 107% (inactive) | 90.9% (inactive) | -4.92% (inactive) | 95.8% | 90.9% | 0.92% (inactive) | -6.13% (inactive) |
| CCOCC(=O)Nc1ccc(S(=O)(=O)N2CCOCC2)cc1 | 95% | 85% (inactive) | 95% (inactive) | 92.3% (inactive) | 82.5% (inactive) | 6.46% (inactive) | 76.1% | 82.5% | -4.67% (inactive) | -2.7% (inactive) |
| CCN1CCN(C(=O)c2ccc3c(=O)n(CCC4=CCCCC4)c(=O)[nH]c3c2)CC1 | 91% | 114% (inactive) | 91% (inactive) | 78.1% (inactive) | 84.7% (inactive) | 16.7% (inactive) | 67.9% | 84.7% | -8.29% (inactive) | -0.55% (inactive) |
| CN(Cc1cccs1)CC(O)COCc1ccco1 (stereo not given) | 107% | 91.5% (inactive) | 107% (inactive) | 109% (inactive) | 90.5% (inactive) | -3.35% (inactive) | 93.9% | 90.5% | -3.92% (inactive) | 2.22% (inactive) |
| N#CC1(c2ccccc2)CCC(=NO)CC1 (stereo not given) | 106% | 91.5% (inactive) | 106% (inactive) | 90.2% (inactive) | 98.1% (inactive) | 1.23% (inactive) | 96.8% | 98.1% | -3.7% (inactive) | -2.06% (inactive) |
| Cc1nc(NCCNC(=O)c2ccco2)c2c(C)c(C)sc2n1 | 87.5% | 81% (inactive) | 87.5% (inactive) | 97.9% (inactive) | 86.5% (inactive) | 2.2% (inactive) | 84.3% | 86.5% | -4.08% (inactive) | 0.91% (inactive) |

| Structure (SMILES) | viability [1] | Her2 level [2] | viability [3] | viability [4] | viability [5] | differential viability (reversal) ([6]; H69AR cells + 2 uM doxorubicin) | viability [6, 9] | viability [6, 10] | inhibition [7] | inhibition [8] |
| --- | --- | --- | --- | --- | --- | --- | --- | --- | --- | --- |
| COc1ccc(N2CCN(C(=O)C(OC(C)=O)c3ccccc3)CC2)cc1 (stereo not given) | 96.5% | 99% (inactive) | 96.5% (inactive) | 89.4% (inactive) | 97% (inactive) | 2.1% (inactive) | 94.9% | 97% | -0.53% (inactive) | -2.38% (inactive) |
| O=C(Nc1ccc(O)cc1)C1CCCN1S(=O)(=O)c1ccc(F)cc1 (stereo not given) | 97.5% | 92% (inactive) | 97.5% (inactive) | 91.6% (inactive) | 97.3% (inactive) | 2.53% (inactive) | 94.7% | 97.3% | -1.47% (inactive) | 1.64% (inactive) |
| COc1ccc(OC)c(C2C(C(=O)Nc3cccnc3)=C(C)NC3=C2C(=O)CCC3)c1 (stereo not given) | 101% | 81% (inactive) | 101% (inactive) | 88.3% (inactive) | 98.4% (inactive) | 15.1% (inactive) | 83.3% | 98.4% | -6.22% (inactive) | 1.8% (inactive) |
| COCCOC(=O)C1=C(C)Nc2ncnn2C1c1ccc(F)cc1 (stereo not given) | 90% | 87.5% (inactive) | 90% (inactive) | 103% (inactive) | 85.8% (inactive) | 3.85% (inactive) | 82% | 85.8% | -3.6% (inactive) | -1.48% (inactive) |
| CC(C)(C)OC(=O)N1CCCC1C(=O)N1CCc2ccccc21 (stereo not given) | 95.5% | 86% (inactive) | 95.5% (inactive) | 94.9% (inactive) | 84.9% (inactive) | -4.58% (inactive) | 89.4% | 84.9% | 1.17% (inactive) | -3.81% (inactive) |
| Cc1cc(NC(=O)c2cc3ccccc3o2)cc(C)c1OCC(=O)N1CCOCC1 | 92.5% | 102% (inactive) | 92.5% (inactive) | 90.6% (inactive) | 90.3% (inactive) | 0.745% (inactive) | 89.5% | 90.3% | -6.89% (inactive) | -1.8% (inactive) |
| Cc1ccc(NC(=O)CN2CC(C)SC2=NC2CCCCC2)cc1 (stereo not given) | 84.5% | 113% (inactive) | 84.5% (inactive) | 96% (inactive) | 83.9% (inactive) | 0.935% (inactive) | 83% | 83.9% | -6.8% (inactive) | 1.94% (inactive) |
| CCc1nc(SCC(=O)Nc2nccs2)c2oc3ccccc3c2n1 | 91% | 87.5% (inactive) | 91% (inactive) | 109% (inactive) | 37.4% (active) | -5.17% (inactive) | 42.6% | 37.4% | -7.43% (inactive) | -7% (inactive) |
| CCOC(=O)c1[nH]c(C)c(C(=O)N(C)C)c1C | 110% | 88.5% (inactive) | 110% (inactive) | 103% (inactive) | 95.6% (inactive) | -0.97% (inactive) | 96.6% | 95.6% | -5.79% (inactive) | -7.3% (inactive) |
| CC(=O)c1ccc(OCC(O)CN2CC(C)OC(C)C2)cc1 (stereo not given) | 108% | 80.5% (inactive) | 108% (inactive) | 99.7% (inactive) | 105% (inactive) | 14% (inactive) | 91.3% | 105% | -5.19% (inactive) | 4.13% (inactive) |
| O=C(NCc1cccs1)C1CCCN(c2ncccn2)C1 (stereo not given) | 104% | 89.5% (inactive) | 104% (inactive) | 105% (inactive) | 94.8% (inactive) | 8.86% (inactive) | 85.9% | 94.8% | -2.4% (inactive) | -1.94% (inactive) |
| CNC(=O)c1c(O)c2cccc3c2n(c1=O)CC3 | 83.5% | 86% (inactive) | 83.5% (inactive) | 101% (inactive) | 89.5% (inactive) | -5.95% (inactive) | 95.5% | 89.5% | -0.13% (inactive) | -4.52% (inactive) |
| COc1ccc(-n2ncc3c(NCCCN4CCOCC4)ncnc32)cc1 | 102% | 102% (inactive) | 102% (inactive) | 103% (inactive) | 109% (inactive) | 4.54% (inactive) | 104% | 109% | -6.13% (inactive) | 7.87% (inactive) |
| COc1cccc(NC(=O)N[C@@H](Cc2ccccc2)C(=O)O)c1 | 94% | 91.5% (inactive) | 94% (inactive) | 93.8% (inactive) | 114% (inactive) | 19.6% (inactive) | 94.5% | 114% | -4.46% (inactive) | 2.06% (inactive) |
| CC1(C)CC(=O)C(C=Nc2ccc3c(c2)OCO3)=C(O)C1 | 114% | 113% (inactive) | 114% (inactive) | 79.2% (inactive) | 75.5% (inactive) | -27.7% (inactive) | 103% | 75.5% | 0% (inactive) | -4.33% (inactive) |
| COc1ccc2cnn(-c3ccccc3)c(=O)c2c1OC | 98% | 91% (inactive) | 98% (inactive) | 126% (inactive) | 103% (inactive) | 18.2% (inactive) | 84.6% | 103% | -1.71% (inactive) | 1.64% (inactive) |
